Experimental data pooled from the literature.
Compare with care: the assays were run in different laboratories.
SLC6A4: Sodium-dependent serotonin transporter (SLC6A4, Homo sapiens, UniProt P31645)
rep main protease: Replicase polyprotein 1ab, main protease (rep, Porcine epidemic diarrhea virus, UniProt P0C6Y4)

C1=C/COCc2cc(ccc2OCCN2CCCC2)Nc2nccc(n2)-c2cccc(c2)COC/1 — remaining binding (Serine/threonine-protein kinase Nek2 (NEK2, Homo sapiens, UniProt P51955); binding; 0.1 µM): 75%
CCOC(=O)[C@@]12C[C@@H]1[C@@H](n1cnc3c(NCCCCCCc4ccccc4)nc(I)nc31)[C@H](O)[C@@H]2O — inhibition (SLC6A4; ligand displacement, radioligand; 10 µM): 68%
COc1ccc(C(=O)NCc2cc(O)c(O)c(Br)c2)cc1OC — inhibition (rep main protease; enzyme activity, inhibitor, FRET; 10 µM): 74.7%
CCOC(=O)[C@@]12C[C@@H]1[C@@H](n1ccc3c(NCCCCCc4ccccc4)nc(C#Cc4ccccc4)nc31)[C@H](O)[C@@H]2O — inhibition (SLC6A4; ligand displacement, radioligand; 10 µM): 29%
O=C(NCc1cc(O)c(O)c(Br)c1)c1ccc2ccccc2c1 — inhibition (Replicase polyprotein 1ab, papain-like protease (rep, Porcine epidemic diarrhea virus, UniProt P0C6Y4); enzyme activity, inhibitor, FRET; 10 µM): 19.4%
CCN1/C(=C/C(C)=O)Sc2ccc(F)cc21 — inhibition (SLC6A4; ligand displacement, radioligand; 10 µM): 2.03%
CCCCC[C@H](O)/C=C/[C@H]1[C@H](O)CC(=O)[C@@H]1C/C=C\CCCC(=O)O — Emax (Prostaglandin E2 receptor EP1 subtype (PTGER1, Homo sapiens, UniProt P34995); inositol phosphate, agonist, TR-FRET; AD293; 1 h): 99.9%
COc1cc(CNC(=O)c2ccc(N(C)C)cc2)cc(Br)c1OC — inhibition (rep main protease; enzyme activity, inhibitor, FRET; 10 µM): 32.3%
CCOC(=O)[C@@]12C[C@@H]1[C@@H](n1cnc3c(NCCCCCc4ccccc4)nc(C#Cc4ccc(Cl)s4)nc31)[C@H](O)[C@@H]2O — inhibition (SLC6A4; ligand displacement, radioligand; 10 µM): -14%
O=C(NCc1cc(O)c(O)c(Br)c1)c1ccc2ccccc2n1 — inhibition (rep main protease; enzyme activity, inhibitor, FRET; 10 µM): 62.4%
CCOC(=O)[C@@]12C[C@@H]1[C@@H](n1cnc3c(NCCCCCc4ccccc4)nc(I)nc31)[C@H](O)[C@@H]2O — inhibition (SLC6A4; ligand displacement, radioligand; 10 µM): 48%
COc1cc(CNC(=O)CC(c2ccc(Cl)cc2)C(C)C)cc(Br)c1OC (stereo not drawn) — inhibition (rep main protease; enzyme activity, inhibitor, FRET; 10 µM): 33%
CCCCC(=O)Nc1ccc(-c2ccc3ncn(CCC)c(=O)c3c2)cn1 — remaining binding (Rhodopsin kinase GRK7 (GRK7, Homo sapiens, UniProt Q8WTQ7); binding, competition with immobilised ligand; 0.5 µM): 93%
COc1cc(-c2cc(C(C)=O)n3ccccc23)cc(OC)c1Cn1ccnc1 — ΔTm (Bromodomain adjacent to zinc finger domain protein 2B, bromodomain (BAZ2B, Homo sapiens, UniProt Q9UIF8); thermal stability, DSF): 1.6 °C
N#CC[C@@]12C[C@@H]1[C@@H](n1cnc3c(NC4CC4)nc(C#Cc4ccc(Cl)s4)nc31)[C@H](O)[C@@H]2O — inhibition (SLC6A4; ligand displacement, radioligand; 10 µM): 15%
Cc1cc(O)c(-c2ccc([C@@H](C)CN(C)C)cc2)c2c1[nH]c(=O)c1sccc12 — inhibition (Mitogen-activated protein kinase kinase kinase 20 (MAP3K20, Homo sapiens, UniProt Q9NYL2); enzyme activity, inhibitor; 0.1 µM): -2.95%
CCOC(=O)[C@@]12C[C@@H]1[C@@H](n1cnc3c(Nc4ccccc4)nc(C#Cc4ccc(Cl)s4)nc31)[C@H](O)[C@@H]2O — inhibition (SLC6A4; ligand displacement, radioligand; 10 µM): 20%
COc1ccc(CNC(=O)c2ccc(Br)cc2)cc1OC — inhibition (rep main protease; enzyme activity, inhibitor, FRET; 10 µM): 60.4%
